According to publication PMC12123727 (BMC Cancer, 2025):

Assay: Phase 1 safety evaluation
Type: in vivo, human
Conditions: for Dose interruption: due to thrombocytopenia; for tolerability: Chinese patients with r/r B cell NHL, 40-80 mg BID
Method in brief: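 3 + 3 escalation of oral test compound, 40, 60 or 80 mg BID 4 h apart, 7 days on and 7 off, after a single dose on D-3. Investigators graded AEs at every visit per CTCAE v5.0. DLT was assessed over cycle 1 and covered grade 4 cytopenias, febrile or bleeding grade ≥3 cytopenias, and grade ≥3 non-hematological toxicity. Safety set: ≥1 dose and ≥1 safety evaluation.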

CN(C)Cc1c(C(=O)NCCOc2ccc(C(=O)NO)cc2)oc2ccccc12 [abexinostat, Abexinostat]
No DLT: dose limiting toxicity (DLT) (dose escalation 40, 60, 80 mg BID, assessed after cycle 1)
36.4%: any grade TEAE: abnormal T wave on electrocardiogram (safety set, all doses, 4/11) | any grade TEAE: anemia (safety set, all doses, 4/11) | any grade TEAE: diarrhea (safety set, all doses, 4/11) | any grade TEAE: fatigue (safety set, all doses, 4/11) | any grade TEAE: leukopenia (safety set, all doses, 4/11)
4 (36.4) n (%): TEAE: Abnormal T-wave on electrocardiogram (Total (n = 11), Any grade) | TEAE: Anemia (Total (n = 11), Any grade) | TEAE: Diarrhea (Total (n = 11), Any grade) | TEAE: Fatigue (Total (n = 11), Any grade) | TEAE: Leukopenia (Total (n = 11), Any grade)
grade 1 or 2: grade of most TEAEs (safety set, n = 11)
6 (54.5) n (%): TEAE: Hypertriglyceridemia (Total (n = 11), Any grade)
5 (45.5) n (%): TEAE: Hypoalbuminemia (Total (n = 11), Any grade) | TEAE: Hypoproteinemia (Total (n = 11), Any grade) | TEAE: Neutropenia (Total (n = 11), Any grade) | TEAE: Thrombocytopenia (Total (n = 11), Any grade) | TEAE: Any TEAEs (Total (n = 11), ≥ Grade 3)
3 (27.3) n (%): TEAE: Abnormal ST segment on electrocardiogram (Total (n = 11), Any grade) | TEAE: Elevated low-density lipoprotein (Total (n = 11), Any grade) | TEAE: Elevated α-hydroxybutyrate dehydrogenase (Total (n = 11), Any grade) | TEAE: Hypercholesterolemia (Total (n = 11), Any grade) | TEAE: Hyperglycemia (Total (n = 11), Any grade) | TEAE: Hyperuricemia (Total (n = 11), Any grade) | TEAE: Lymphopenia (Total (n = 11), Any grade) | TEAE: Nausea (Total (n = 11), Any grade) | TEAE: Urinary white blood cell positivity (Total (n = 11), Any grade) | TEAE: Hypertriglyceridemia (Total (n = 11), ≥ Grade 3)
45.5%: any grade TEAE: hypoalbuminemia (safety set, all doses, 5/11) | any grade TEAE: hypoproteinemia (safety set, all doses, 5/11) | any grade TEAE: neutropenia (safety set, all doses, 5/11) | any grade TEAE: thrombocytopenia (safety set, all doses, 5/11)
well-tolerated: tolerability
18.2%: ≥ grade 3 thrombocytopenia (safety set, all doses, 2/11 (abstract: grade 3))
2 (18.2) n (%): TEAE: Thrombocytopenia (Total (n = 11), ≥ Grade 3)
3 (100) n (%): TEAE: Any TEAEs (60 mg BID (n = 3), Any grade)
2 (66.7) n (%): TEAE: Elevated low-density lipoprotein (60 mg BID (n = 3), Any grade) | TEAE: Hypertriglyceridemia (60 mg BID (n = 3), Any grade) | TEAE: Hypoalbuminemia (60 mg BID (n = 3), Any grade) | TEAE: Hypoproteinemia (60 mg BID (n = 3), Any grade) | TEAE: Thrombocytopenia (60 mg BID (n = 3), Any grade) | TEAE: Any TEAEs (60 mg BID (n = 3), ≥ Grade 3)
2 (50.0) n (%): TEAE: Hypoalbuminemia (40 mg BID (n = 4), Any grade) | TEAE: Thrombocytopenia (40 mg BID (n = 4), Any grade) | TEAE: Abnormal ST segment on electrocardiogram (80 mg BID (n = 4), Any grade) | TEAE: Anemia (80 mg BID (n = 4), Any grade) | TEAE: Fatigue (80 mg BID (n = 4), Any grade) | TEAE: Hyperglycemia (80 mg BID (n = 4), Any grade) | TEAE: Hypoproteinemia (80 mg BID (n = 4), Any grade) | TEAE: Lymphopenia (80 mg BID (n = 4), Any grade) | TEAE: Nausea (80 mg BID (n = 4), Any grade) | TEAE: Any TEAEs (80 mg BID (n = 4), ≥ Grade 3) | TEAE: Hypertriglyceridemia (80 mg BID (n = 4), ≥ Grade 3)
1 (9.1) n (%): TEAE: Hyperglycemia (Total (n = 11), ≥ Grade 3)
11 (100) n (%): TEAE: Any TEAEs (Total (n = 11), Any grade)
1 (25.0) n (%): TEAE: Anemia (40 mg BID (n = 4), Any grade) | TEAE: Elevated low-density lipoprotein (40 mg BID (n = 4), Any grade) | TEAE: Elevated α-hydroxybutyrate dehydrogenase (40 mg BID (n = 4), Any grade) | TEAE: Fatigue (40 mg BID (n = 4), Any grade) | TEAE: Hypercholesterolemia (40 mg BID (n = 4), Any grade) | TEAE: Hyperglycemia (40 mg BID (n = 4), Any grade) | TEAE: Hypertriglyceridemia (40 mg BID (n = 4), Any grade) | TEAE: Hyperuricemia (40 mg BID (n = 4), Any grade) | TEAE: Hypoproteinemia (40 mg BID (n = 4), Any grade) | TEAE: Neutropenia (40 mg BID (n = 4), Any grade) | TEAE: Urinary white blood cell positivity (40 mg BID (n = 4), Any grade) | TEAE: Any TEAEs (40 mg BID (n = 4), ≥ Grade 3) | TEAE: Thrombocytopenia (40 mg BID (n = 4), ≥ Grade 3) | TEAE: Elevated α-hydroxybutyrate dehydrogenase (80 mg BID (n = 4), Any grade) | TEAE: Hypercholesterolemia (80 mg BID (n = 4), Any grade) | TEAE: Hyperuricemia (80 mg BID (n = 4), Any grade) | TEAE: Hypoalbuminemia (80 mg BID (n = 4), Any grade) | TEAE: Thrombocytopenia (80 mg BID (n = 4), Any grade) | TEAE: Urinary white blood cell positivity (80 mg BID (n = 4), Any grade) | TEAE: Hyperglycemia (80 mg BID (n = 4), ≥ Grade 3)
one patient: Dose interruption (40 mg BID group) | Dose interruption (60 mg BID group) | Dose reduction due to TEAEs (60 mg BID group, thrombocytopenia) | Dose reduction due to TEAEs (80 mg BID group, QTc interval prolongation)
54.5%: any grade TEAE: hypertriglyceridemia (safety set, all doses, 6/11)
0 n (%): TEAE: Abnormal ST segment on electrocardiogram (40 mg BID (n = 4), Any grade) | TEAE: Abnormal T-wave on electrocardiogram (40 mg BID (n = 4), Any grade) | TEAE: Diarrhea (40 mg BID (n = 4), Any grade) | TEAE: Leukopenia (40 mg BID (n = 4), Any grade) | TEAE: Lymphopenia (40 mg BID (n = 4), Any grade) | TEAE: Nausea (40 mg BID (n = 4), Any grade) | TEAE: Hyperglycemia (60 mg BID (n = 3), Any grade) | TEAE: Elevated low-density lipoprotein (80 mg BID (n = 4), Any grade)
3 (75.0) n (%): TEAE: Abnormal T-wave on electrocardiogram (80 mg BID (n = 4), Any grade) | TEAE: Diarrhea (80 mg BID (n = 4), Any grade) | TEAE: Hypertriglyceridemia (80 mg BID (n = 4), Any grade) | TEAE: Leukopenia (80 mg BID (n = 4), Any grade) | TEAE: Neutropenia (80 mg BID (n = 4), Any grade)
favorable tolerability: tolerability (listed as Abexinostat)
4 (100) n (%): TEAE: Any TEAEs (40 mg BID (n = 4), Any grade) | TEAE: Any TEAEs (80 mg BID (n = 4), Any grade)
80 mg BID: recommended phase 2 dose (RP2D) (7 days on, 7 days off, oral)
1 (33.3) n (%): TEAE: Abnormal ST segment on electrocardiogram (60 mg BID (n = 3), Any grade) | TEAE: Abnormal T-wave on electrocardiogram (60 mg BID (n = 3), Any grade) | TEAE: Anemia (60 mg BID (n = 3), Any grade) | TEAE: Diarrhea (60 mg BID (n = 3), Any grade) | TEAE: Elevated α-hydroxybutyrate dehydrogenase (60 mg BID (n = 3), Any grade) | TEAE: Fatigue (60 mg BID (n = 3), Any grade) | TEAE: Hypercholesterolemia (60 mg BID (n = 3), Any grade) | TEAE: Hyperuricemia (60 mg BID (n = 3), Any grade) | TEAE: Leukopenia (60 mg BID (n = 3), Any grade) | TEAE: Lymphopenia (60 mg BID (n = 3), Any grade) | TEAE: Nausea (60 mg BID (n = 3), Any grade) | TEAE: Neutropenia (60 mg BID (n = 3), Any grade) | TEAE: Urinary white blood cell positivity (60 mg BID (n = 3), Any grade) | TEAE: Hypertriglyceridemia (60 mg BID (n = 3), ≥ Grade 3) | TEAE: Thrombocytopenia (60 mg BID (n = 3), ≥ Grade 3)
27.3%: ≥ grade 3 hypertriglyceridemia (safety set, all doses, 3/11 (abstract: grade 3))
